Results published in ChEMBL document CHEMBL3259731, “Design, synthesis, and biological evaluation of novel FAK scaffold inhibitors targeting the FAK-VEGFR3 protein-protein interaction” (Eur J Med Chem, 2014).
Where a name gives a salt, the structure may show the parent alone. The source made the active and inactive calls. The rule behind the calls is not given here.

Experiments:
MIA PaCa-2 [1] = experiment: Cytotoxicity against human MIAPaCa2 cells transfected with retroviral expression vector pMSCV-LucSh assessed as growth inhibition at 50 uM after 72 hrs by MTS assay; assay type: functional, cell-based
In short: (§1)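 Cells seeded at 5000/well, attached overnight, then given 50 µM of each analog for 72 h at 37 °C. MTS reagent added for about 1 h, absorbance read at 570 nm. Viability normalized to DMSO/untreated controls. Three independent experiments, each with 3–5 replicate wells per concentration. Cells kept in DMEM with 10% FBS.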

U-87MG ATCC = experiment: Cytotoxicity against human U87 cells assessed as growth inhibition at 50 uM after 72 hrs by MTS assay; assay type: functional, cell-based
In short: (§2)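 MTS assay. Cells kept in DMEM with 10% FBS, plated at 5000 cells/well and left to attach overnight, then exposed to compound (screening at 50 µM) for 72 h at 37 °C. MTS reagent added for about 1 h, then absorbance read at 570 nm. Viability normalized to DMSO/untreated controls. Three independent experiments, 3–5 replicate wells per concentration.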

A-375 = experiment: Cytotoxicity against human A375 cells assessed as growth inhibition at 50 uM after 72 hrs by MTS assay; assay type: functional, cell-based; in short: as §2
C8161 = experiment: Cytotoxicity against human C8161 cells assessed as growth inhibition at 50 uM after 72 hrs by MTS assay; assay type: functional, cell-based; in short: as §2
MDA-MB-231 = experiment: Cytotoxicity against human MDA-MB-231 cells assessed as growth inhibition at 50 uM after 72 hrs by MTS assay; assay type: functional, cell-based; in short: as §2
PANC-1 = experiment: Cytotoxicity against human PANC1 cells transfected with retroviral expression vector pMSCV-LucSh assessed as growth inhibition at 50 uM after 72 hrs by MTS assay; assay type: functional, cell-based; in short: as §1
Focal adhesion kinase 1 = Focal adhesion kinase 1 (Homo sapiens, UniProt Q05397); experiment: Binding affinity to biotinylated human FAK FAT domain by biolayer interoferometry
Sequence of Focal adhesion kinase 1 (Q05397 whole entry, the tested form may be a part): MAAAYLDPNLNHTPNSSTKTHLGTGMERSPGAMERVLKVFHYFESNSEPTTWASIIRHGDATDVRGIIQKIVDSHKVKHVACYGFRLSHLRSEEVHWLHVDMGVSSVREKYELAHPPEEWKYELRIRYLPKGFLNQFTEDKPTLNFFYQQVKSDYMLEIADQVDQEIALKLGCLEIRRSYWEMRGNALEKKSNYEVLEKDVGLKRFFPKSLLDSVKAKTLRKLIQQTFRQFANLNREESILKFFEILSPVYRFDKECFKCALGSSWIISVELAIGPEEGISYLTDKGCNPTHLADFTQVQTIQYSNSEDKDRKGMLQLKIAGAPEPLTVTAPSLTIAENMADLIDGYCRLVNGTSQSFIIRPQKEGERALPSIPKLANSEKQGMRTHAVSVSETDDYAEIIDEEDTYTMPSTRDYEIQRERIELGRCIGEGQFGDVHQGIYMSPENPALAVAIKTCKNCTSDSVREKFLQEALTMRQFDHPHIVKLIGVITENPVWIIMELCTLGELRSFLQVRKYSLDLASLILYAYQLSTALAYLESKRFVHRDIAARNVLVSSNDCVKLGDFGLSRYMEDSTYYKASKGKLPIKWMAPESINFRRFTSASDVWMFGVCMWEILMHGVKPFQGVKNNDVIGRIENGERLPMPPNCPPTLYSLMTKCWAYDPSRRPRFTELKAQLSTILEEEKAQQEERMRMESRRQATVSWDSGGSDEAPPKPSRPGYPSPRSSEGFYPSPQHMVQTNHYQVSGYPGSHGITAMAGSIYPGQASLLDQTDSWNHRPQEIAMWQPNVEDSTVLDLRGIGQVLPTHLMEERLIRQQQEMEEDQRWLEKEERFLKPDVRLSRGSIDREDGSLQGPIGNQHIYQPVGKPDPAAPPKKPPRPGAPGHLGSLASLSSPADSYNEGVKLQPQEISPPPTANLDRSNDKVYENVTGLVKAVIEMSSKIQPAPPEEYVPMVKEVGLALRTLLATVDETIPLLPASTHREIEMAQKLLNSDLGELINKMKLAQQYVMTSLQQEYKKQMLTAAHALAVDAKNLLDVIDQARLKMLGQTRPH
In short: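 Bio-layer interferometry on super streptavidin biosensor tips, pre-wetted in buffer for a baseline before FAT protein immobilization. Association and dissociation measured over 210 s at two small-molecule concentrations. Kon, Koff and Kd derived from the kinetic fits.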

[2] = molecular target: T1, Focal adhesion kinase 1/vascular endothelial growth factor receptor 3 (Homo sapiens) (UniProt P35916+Q05397); experiment: Inhibition of FAK/VEGFR-3 interaction in human MIAPaCa2 cells transfected with retroviral expression vector pMSCV-LucSh assessed as reduction in VEGFR3 pan-phosphorylated tyrosine level after 24 hrs by densitometric analysis; assay type: cell-based; conditions: MIA PaCa-2
T1 sequence (P35916 whole entry, looked up): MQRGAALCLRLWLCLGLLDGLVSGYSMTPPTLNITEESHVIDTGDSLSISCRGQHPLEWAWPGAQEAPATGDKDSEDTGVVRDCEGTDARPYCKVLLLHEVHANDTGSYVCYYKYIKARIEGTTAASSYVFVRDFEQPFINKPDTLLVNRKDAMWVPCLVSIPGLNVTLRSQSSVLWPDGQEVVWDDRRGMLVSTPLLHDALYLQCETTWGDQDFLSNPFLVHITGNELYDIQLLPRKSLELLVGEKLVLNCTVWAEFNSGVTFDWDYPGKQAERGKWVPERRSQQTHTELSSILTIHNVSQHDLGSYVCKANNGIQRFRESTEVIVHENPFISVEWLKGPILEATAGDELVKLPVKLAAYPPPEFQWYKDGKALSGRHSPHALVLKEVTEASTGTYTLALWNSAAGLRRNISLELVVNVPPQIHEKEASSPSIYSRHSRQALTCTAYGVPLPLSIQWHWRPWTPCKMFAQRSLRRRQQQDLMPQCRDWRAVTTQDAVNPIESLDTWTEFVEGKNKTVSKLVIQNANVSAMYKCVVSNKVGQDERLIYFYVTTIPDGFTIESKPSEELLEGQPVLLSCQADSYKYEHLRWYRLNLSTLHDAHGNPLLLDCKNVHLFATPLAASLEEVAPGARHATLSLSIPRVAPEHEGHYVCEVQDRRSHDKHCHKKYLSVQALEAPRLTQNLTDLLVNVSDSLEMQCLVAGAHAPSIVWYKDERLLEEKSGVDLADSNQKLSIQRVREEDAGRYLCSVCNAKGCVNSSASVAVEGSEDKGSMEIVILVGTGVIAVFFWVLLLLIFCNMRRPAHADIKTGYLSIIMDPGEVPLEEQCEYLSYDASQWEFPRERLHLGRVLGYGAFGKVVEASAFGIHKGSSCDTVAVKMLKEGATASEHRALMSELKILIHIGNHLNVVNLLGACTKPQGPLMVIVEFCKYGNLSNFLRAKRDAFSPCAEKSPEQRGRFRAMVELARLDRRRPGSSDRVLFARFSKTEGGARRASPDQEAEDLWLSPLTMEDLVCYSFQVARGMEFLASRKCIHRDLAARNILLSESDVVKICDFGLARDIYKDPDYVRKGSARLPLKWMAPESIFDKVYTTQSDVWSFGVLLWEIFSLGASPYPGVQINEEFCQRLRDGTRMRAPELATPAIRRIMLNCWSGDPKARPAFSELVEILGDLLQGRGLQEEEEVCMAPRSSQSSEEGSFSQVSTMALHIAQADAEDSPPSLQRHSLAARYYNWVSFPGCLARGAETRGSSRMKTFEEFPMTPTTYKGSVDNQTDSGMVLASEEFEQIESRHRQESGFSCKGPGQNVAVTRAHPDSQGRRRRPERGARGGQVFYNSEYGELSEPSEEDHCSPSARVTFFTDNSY
T1 sequence (Q05397 whole entry, looked up): as the sequence (Q05397 whole entry, the tested form may be a part) above
In short: (§3)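 Cells treated at increasing doses for 24 h, then lysed in NP40 buffer with inhibitors. 500 or 800 µg lysate precleared, then immunoprecipitated with FAK 4.47 or VEGFR3 9D9, with isotype IgG and no-antibody controls, overnight with Protein A/G beads at 4 °C. Immunoblotted for pan-phosphotyrosine (4G10), total FAK and total VEGFR3. Bands quantified by densitometry.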

MCF7 = experiment: Cytotoxicity against human MCF7 cells overexpressing VEGFR-3/FAK assessed as inhibition of colony formation at >10 uM after 14 days by 1,9-dimethyl-methylene blue staining-based assay; assay type: functional, cell-based
In short: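 Colony formation. 700 cells/well seeded with compound added immediately, then incubated at 37 °C for 10–14 days (legend: 14 days). Colonies stained for 1 h with 0.25% 1,9-dimethyl-methylene blue in 50% methanol, washed, dried and scanned. Duplicate wells, three independent experiments.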

[3] = molecular target: T1, Focal adhesion kinase 1/vascular endothelial growth factor receptor 3 (Homo sapiens); experiment: Inhibition of FAK/VEGFR-3 interaction in human MIAPaCa2 cells transfected with retroviral expression vector pMSCV-LucSh assessed as decrease in levels of VEGFR3 and phosphorylated tyrosine residues associated with FAK protein after 24 hrs by densitometric analysis; assay type: cell-based; conditions: MIA PaCa-2; in short: as §3
[4] = molecular target: T1, Focal adhesion kinase 1/vascular endothelial growth factor receptor 3 (Homo sapiens); experiment: Inhibition of FAK/VEGFR-3 interaction in human MIAPaCa2 cells transfected with retroviral expression vector pMSCV-LucSh assessed as reduction in VEGFR3 pan-phosphorylated tyrosine level after 24 hrs by immunoprecipitation assay; assay type: cell-based; conditions: MIA PaCa-2; in short: as §3
MIA PaCa-2 [5] = experiment: Cytotoxicity against human MIAPaCa2 cells transfected with retroviral expression vector pMSCV-LucSh assessed as inhibition of colony formation at >10 uM after 14 days by 1,9-dimethyl-methylene blue staining-based assay; assay type: functional, cell-based
In short: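 700 cells/well seeded, and compound added at once at the specified concentrations. Incubated 10–14 days at 37 °C (figure legend gives 14 days). Colonies stained with 0.25% 1,9-dimethyl-methylene blue in 50% methanol for 1 h, washed, dried and scanned. Run in duplicate and repeated three times independently.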

[6] = molecular target: T1, Focal adhesion kinase 1/vascular endothelial growth factor receptor 3 (Homo sapiens); experiment: Inhibition of FAK/VEGFR-3 interaction in human MIAPaCa2 cells transfected with retroviral expression vector pMSCV-LucSh assessed as decrease in levels of VEGFR3 and phosphorylated tyrosine residues associated with FAK protein after 24 hrs by immunoprecipitation assay; assay type: cell-based; conditions: MIA PaCa-2; in short: as §3

| SMILES | growth inhibition (GI) (MIA PaCa-2 [1]) | growth inhibition (GI) (U-87MG ATCC) | growth inhibition (GI) (A-375) | growth inhibition (GI) (C8161) | growth inhibition (GI) (MDA-MB-231) | growth inhibition (GI) (PANC-1) | Kd (Focal adhesion kinase 1) [nM] | inhibition [2] | inhibition (MCF7) | inhibition [3] | inhibition [4] | inhibition (MIA PaCa-2 [5]) | inhibition [6] |
| --- | --- | --- | --- | --- | --- | --- | --- | --- | --- | --- | --- | --- | --- |
| CCCCCCCCN(CCN(C)C)c1ccccn1 | Active | Active | Active | Active | Active | Active | – | – | – | – | – | – | – |
| CCCCCCCCCCCCN(CCN(C)C)c1ccccn1 | Active | Active | Active | Active | Active | Active | – | – | – | – | – | – | – |
| CN(C)CCN(Cc1ccc(Cl)cc1)c1ccccn1 [CHLORPYRAMIN HYDROCHLORIDE] | – | – | – | – | – | – | 570 | Dose-dependent effect | Active | Dose-dependent effect | Dose-dependent effect | Active | Dose-dependent effect |
| CCCN(CCN(C)C)c1ccccn1 | inactive | inactive | inactive | inactive | inactive | inactive | – | – | – | – | – | – | – |
